Results from article PMC10073089 (European Journal of Medicinal Chemistry, 2023).

Key:
[1] = Pharmacokinetic study in ICR; assay type: in vivo, mice; conditions: for conversion of prodrug to parent compound 21: mice plasma after single-dose administration; for improvement in plasma exposure (AUClast) compared to niclosamide: ICR (CD-1) mice, oral 30 mg/kg
Outline: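 Mice (N = 3 per group) fasted 12 h before dosing. Test compound given in DMSO/0.5% HMPC (5/95, v/v), 30 mg/kg orally or 2.5 mg/kg intravenously. Femoral-vein blood taken at 0.25, 0.5, 1, 2, 4, 8 and 24 h. […] analysed by LC-MS/MS for prodrug and parent. Mole correction applied for prodrug dosing; AUClast derived.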

SKP2 = assay: Western blot assay, SKP2 level in Vero-E6 cells; assay type: cell-based; conditions: 16 h
Sub-acute toxicity study = assay type: in vivo, ICR mice
Outline: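 Male mice of 18–20 g in four groups of ten: one control group and three oral groups at 50, 100 and 200 mg/kg, dosed once daily for ten days. Body weight, food intake and behaviour checked daily. Animals fasted before dissection. Heart, liver, spleen, lung, kidney and administration site collected for organ weight and histology.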

[2] = Metabolic stability in human liver microsomes; assay type: in vitro ADME; conditions: pH 7.4
Outline: (§1)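 Microsomes at 0.33 mg/mL final in 0.1 M Tris pH 7.4 with 5 mM MgCl2, 0.01% DMSO and 0.005% BSA. Test compound at 1 μM final. Preincubated 10 min at 37 °C, then started with NADPH (1 mM final). Aliquots taken at 0, 7, 17, 30 and 60 min and quenched with cold methanol. After centrifugation, parent compound quantified by LC-MS/MS; half-life reported in min.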

BECN1 = assay: Western blot assay, BECN1; assay type: cell-based; conditions: Vero-E6 cells
[3] = Metabolic stability in mouse liver microsomes; assay type: in vitro ADME; conditions: pH 7.4
Outline: as §1

Compound	conversion of prodrug to parent compound 21 [1]	level of SKP2 (SKP2)	improvement in plasma exposure (AUClast) compared to niclosamide [1] [fold]	half-life at 1 µM [2] [min]	levels of BECN1 (BECN1; 10 μM, vs control group)	half-life at 1 µM [3] [min]	other results
CC(=O)Oc1cc(F)c(Cl)cc1C(=O)Nc1ccc(OC(F)(F)F)cc1 [Compound 25, 4-Chloro-5-fluoro-2-((4-(trifluoromethoxy)phenyl)carbamoyl)phenyl acetate]	rapidly hydrolyze to compound 21	–	–	–	–	–	–
O=C(Nc1ccc(OC(F)(F)F)cc1)c1cc(Cl)c(F)cc1O [Compound 21, 5-Chloro-4-fluoro-2-hydroxy-N-(4-(trifluoromethoxy)phenyl)benzamide]	–	reduced	10.84	120	higher than the control group	22.6	tolerability (Sub-acute toxicity study; ICR mice, oral dosage up to 200 mg/kg, ten days): well tolerated; changes in body weight, organ weight, or tissue histology (Sub-acute toxicity study; male ICR mice, 50, 100, 200 mg/kg once a day for ten days): No significant changes; mortality (Sub-acute toxicity study; male ICR mice, 50, 100, 200 mg/kg once a day, 10 days observation): No mortality; levels of BECN1 (BECN1; 3 μM and 1 μM): slightly increased
O=C(Nc1ccc(C(F)(F)F)cc1)c1cc(Cl)c(F)cc1O [Compound 19, 5-Chloro-4-fluoro-2-hydroxy-N-(4-(trifluoromethyl)phenyl)benzamide]	–	–	3.19	–	–	–	–
CC(C)C(=O)Oc1cc(F)c(Cl)cc1C(=O)Nc1ccc(OC(F)(F)F)cc1 [Compound 24, 4-Chloro-5-fluoro-2-((4-(trifluoromethoxy)phenyl)carbamoyl)phenyl isobutyrate]	rapidly hydrolyze to compound 21	–	–	–	–	–	–
C[C@H](N)C(=O)Oc1cc(F)c(Cl)cc1C(=O)Nc1ccc(OC(F)(F)F)cc1.Cl [Compound 26, 4-Chloro-5-fluoro-2-((4-(trifluoromethoxy)phenyl)carbamoyl)phenyll-alaninate monohydrochloride]	barely transforms to parent compound 21	–	–	–	–	–	–
O=C(Nc1ccc([N+](=O)[O-])cc1Cl)c1cc(Cl)ccc1O [NIC, niclosamide, reference compound]	–	reduced	–	13.3	higher than the control group	5.86	–
